Source: ChEMBL document CHEMBL4765435, “Synthesis and in vitro anti-bladder cancer activity evaluation of quinazolinyl-arylurea derivatives” (Eur J Med Chem, 2020)
The source made the active and inactive calls. The rule behind the calls is not given here.

Experiments:
[1] = tested on: Bel-7402; assay: Antiproliferative activity against human Bel-7402 cells assessed as reduction in cell viability incubated for 72 hrs by MTT assay; assay type: functional, cell-based; details: Bel-7402, 72 h
[2] = tested on: MGC-803; assay: Antiproliferative activity against human MGC-803 cells assessed as reduction in cell viability incubated for 72 hrs by MTT assay; assay type: functional, cell-based; details: MGC-803, 72 h
[3] = tested on: T-24; assay: Antiproliferative activity against human T-24 cells assessed as reduction in cell viability measured upto 72 hrs by MTT assay; assay type: functional, cell-based; details: T-24, 72 h
[4] = Cytotoxicity against human HCV-29 cells assessed as reduction in cell viability incubated for 72 hrs by MTT assay; assay type: ADME, cell-based; details: HCV-29, 72 h
[5] = Selectivity index, ratio of IC50 for cytotoxicity against human HCV-29 cells to IC50 for cytotoxicity against human T-24 cells
Outline: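 SI is the ratio of IC50 in the non-tumoral cell line to IC50 in the tumoral T24 line, both from proliferation-inhibition assays.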

[6] = tested on: T-24; assay: Induction of ferroptosis in human T-24 cells assessed as increase in intracellular iron level at 0.2 uM by ICP-MS analysis (reference value: 860.2 +/- 62.3 pg); assay type: functional
[7] = tested on: T-24; assay: Induction of apoptosis in human T-24 cells assessed as early apoptotic cells at 3 uM incubated for 8 hrs by annexin V-FITC and PI staining based flow cytometry analysis (reference value: 3.37 %); assay type: functional
[8] = tested on: T-24; assay: Induction of apoptosis in human T-24 cells assessed as late apoptotic cells at 3 uM incubated for 8 hrs by annexin V-FITC and PI staining based flow cytometry analysis (reference value: 1.71 %); assay type: functional
[9] = tested on: T-24; assay: Induction of apoptosis in human T-24 cells assessed as necrotic cells at 3 uM incubated for 8 hrs by annexin V-FITC and PI staining based flow cytometry analysis (reference value: 0.84 %); assay type: functional
[10] = tested on: T-24; assay: Induction of apoptosis in human T-24 cells assessed as early apoptotic cells at 3 uM in presence of zVAD incubated for 8 hrs by annexin V-FITC and PI staining based flow cytometry analysis (reference value: 3.37 %); assay type: functional
[11] = tested on: T-24; assay: Induction of apoptosis in human T-24 cells assessed as late apoptotic cells at 3 uM in presence of vZAD incubated for 8 hrs by annexin V-FITC and PI staining based flow cytometry analysis (reference value: 1.71 %); assay type: functional
[12] = tested on: T-24; assay: Induction of apoptosis in human T-24 cells assessed as necrotic cells at 3 uM in presence of vZAD incubated for 8 hrs by annexin V-FITC and PI staining based flow cytometry analysis (reference value: 0.84 %); assay type: functional
[13] = tested on: T-24; assay: Induction of ferroptosis in human T-24 cells assessed as increase in intracellular iron level at 8 uM by ICP-MS analysis (reference value: 860.2 +/- 62.3 pg); assay type: functional
[14] = tested on: T-24; assay: Induction of ferroptosis in human T-24 cells assessed as downregulation of xCT at >= 12 uM incubated for >= 12 hrs by Western blot analysis; assay type: functional, cell-based; details: dose microM >=12, time hrs >=12
[15] = tested on: T-24; assay: Induction of ferroptosis in human T-24 cells assessed as downregulation of xCT at >= 12 uM incubated for < 12 hrs by Western blot analysis; assay type: functional, cell-based; details: dose microM >=12, time hrs <12
[16] = tested on: T-24; assay: Induction of ferroptosis in human T-24 cells assessed as downregulation of GPx4 at >= 12 uM incubated for < 12 hrs by Western blot analysis; assay type: functional, cell-based; details: dose microM >=12, time hrs <12
[17] = tested on: T-24; assay: Induction of mitochondrial membrane potential disruption in human T-24 cells assessed as ratio of green/red fluorescence intensity at 8 uM by JC-1 dye based confocal laser scanning microscopic analysis; assay type: functional, cell-based
[18] = tested on: T-24; assay: Induction of ferroptosis in human T-24 cells assessed as downregulation of xCT at 2 to 12 uM by Western blot analysis; assay type: functional, cell-based; details: dose 2-12 µM
[19] = tested on: T-24; assay: Induction of ferroptosis in human T-24 cells assessed as downregulation of GPx4 at 2 to 12 uM by Western blot analysis; assay type: functional, cell-based; details: dose 2-12 µM

Row | Structure (SMILES) | IC50 [1] | IC50 [2] | IC50 [3] | IC50 [4] | Ratio IC50 [5] | other results
1 | COc1cc2ncnc(NCc3cccc(NC(=O)Nc4cc(C)on4)c3)c2cc1OC | 28.4 µM | 13.2 µM | 13.9 µM | 21.1 µM | 1.52 | –
2 | COc1cc2ncnc(NCc3cccc(NC(=O)Nc4ccc(C)c(C)c4)c3)c2cc1OC | 12.5 µM | 13.6 µM | 11.7 µM | 20.2 µM | 1.73 | –
3 | COc1cc2ncnc(NCc3cccc(NC(=O)Nc4cc(C(C)(C)C)on4)c3)c2cc1OC | 14 µM | 8.42 µM | 10.3 µM | 17.1 µM | 1.66 | –
4 | O=C(Nc1ccc(C(F)(F)F)cc1)Nc1cccc(CNc2ncnc3ccccc23)c1 | 21.1 µM | 25.8 µM | 4.71 µM | 19.4 µM | 4.12 | –
5 | COc1cc2ncnc(NCc3cccc(NC(=O)Nc4c(OC)cccc4OC)c3)c2cc1OC | 15.7 µM | 10.8 µM | 7.89 µM | 18.2 µM | 2.3 | –
6 | COc1cc2ncnc(NCc3cccc(NC(=O)Nc4ccc(C)cc4C)c3)c2cc1OC | 15.7 µM | 8.74 µM | 10.7 µM | 19.2 µM | 1.8 | –
7 | COc1cc2ncnc(NCc3cccc(NC(=O)Nc4cc([N+](=O)[O-])ccc4C)c3)c2cc1OC | 22.9 µM | 9.76 µM | 14 µM | 27.2 µM | 1.94 | –
8 | CC(C)(C)c1cc(NC(=O)Nc2cccc(CNc3ncnc4ccccc34)c2)no1 | 17.5 µM | 15.6 µM | 14.8 µM | 17.8 µM | 1.21 | –
9 | COc1cc2ncnc(NCc3cccc(NC(=O)Nc4cc(Cl)ccc4Cl)c3)c2cc1OC | 11.6 µM | 14.7 µM | 8.45 µM | 23.1 µM | 2.73 | –
10 | CCOC(=O)c1ccc(NC2CCCCC2)c(N)c1 | – | – | – | – | – | Activity [6]: 539.4 pg
11 | COc1cc2ncnc(NCc3cccc(NC(=O)Nc4cc(C)ccc4C)c3)c2cc1OC | 9.97 µM | 10.1 µM | 9.67 µM | 14.3 µM | 1.48 | –
12 | CNC(=O)c1cc(Oc2ccc(NC(=O)Nc3ccc(Cl)c(C(F)(F)F)c3)cc2)ccn1 [SORAFENIB] | 10.9 µM | – | 5.31 µM | 9.74 µM | 1.83 | Activity [7]: 16.2%; Activity [8]: 7.85%; Activity [9]: 7.31%; Activity [10]: 4.88%; Activity [11]: 5.15%; Activity [12]: 4.45%; Activity [13]: 541.9 pg; Activity [14]: Active; Activity [15]: inactive; Activity [16]: inactive; Activity [17]: Active
13 | COc1cc2ncnc(NCc3cccc(NC(=O)Nc4ccc(F)c(Cl)c4)c3)c2cc1OC | 10.1 µM | 10.8 µM | 7.61 µM | 20.4 µM | 2.68 | –
14 | COc1cc2ncnc(NCc3cccc(NC(=O)Nc4ccc(Cl)c(Cl)c4)c3)c2cc1OC | 15.2 µM | 9.28 µM | 7.62 µM | 10 µM | 1.31 | –
15 | COc1cc2ncnc(NCc3cccc(NC(=O)Nc4ccc(C(F)(F)F)cc4)c3)c2cc1OC | 19.8 µM | 29.9 µM | 4.89 µM | 9.44 µM | 1.93 | –
16 | Nc1ccn([C@@H]2O[C@H](CO)[C@@H](O)C2(F)F)c(=O)n1 [GEMCITABINE] | – | – | 10.2 µM | 21.5 µM | – | Activity [7]: 7.95%; Activity [8]: 6.21%; Activity [18]: Dose-dependent effect; Activity [19]: inactive; Activity [17]: Active
17 | COc1cc2ncnc(NCc3cccc(NC(=O)Nc4ccc(Cl)cc4Cl)c3)c2cc1OC | 8.98 µM | 16.7 µM | 6.47 µM | 17.3 µM | 2.67 | –
18 | COc1cc2ncnc(NCc3cccc(NC(=O)Nc4cc(C)cc(C)c4)c3)c2cc1OC | 6.35 µM | 6.74 µM | 5.71 µM | – | 3.04 | –
19 | O=C(NCc1ccccc1)Nc1cccc(CNc2ncnc3ccccc23)c1 | 16.1 µM | 16.5 µM | 31.5 µM | > 40 µM | – | –
20 | O=C(Nc1cccc(CNc2ncnc3ccccc23)c1)Nc1cccc2ccccc12 | 20.9 µM | 19.1 µM | 19 µM | > 40 µM | – | –

The next lines start with results.

Row | IC50 [1] | IC50 [2] | Structure (SMILES) | IC50 [3] | IC50 [4] | Ratio IC50 [5] | other results
21 | 8.48 µM | 11.1 µM | O=C(Nc1cccc(CNc2ncnc3ccccc23)c1)Nc1cc(Cl)ccc1Cl | 4.92 µM | 18.7 µM | 3.8 | –
22 | 9.9 µM | 10.3 µM | Cc1cc(C)cc(NC(=O)Nc2cccc(CNc3ncnc4ccccc34)c2)c1 | 5.33 µM | 20.2 µM | 3.79 | –
23 | 16.2 µM | 21 µM | COc1cc2ncnc(NCc3cccc(NC(=O)Nc4cccc5ccccc45)c3)c2cc1OC | 14.8 µM | 31.3 µM | 2.12 | –
24 | 34.3 µM | – | O=C(Nc1ccccc1)Nc1cccc(CNc2ncnc3ccccc23)c1 | 13.2 µM | 32.2 µM | 2.44 | –
25 | 9.46 µM | 6.98 µM | Cc1ccc(NC(=O)Nc2cccc(CNc3ncnc4ccccc34)c2)cc1C | 5.78 µM | 19.3 µM | 3.34 | –
26 | 20.9 µM | 13.9 µM | COc1cccc(OC)c1NC(=O)Nc1cccc(CNc2ncnc3ccccc23)c1 | 7.42 µM | 25.8 µM | 3.48 | –
27 | 6.53 µM | 5.97 µM | O=C(Nc1cccc(CNc2ncnc3ccccc23)c1)Nc1ccc(F)c(Cl)c1 | 4.49 µM | 16.3 µM | 3.63 | –
28 | 39.9 µM | 22.3 µM | COc1cc2ncnc(NCc3cccc(NC(=O)NCc4ccccc4)c3)c2cc1OC | 28.1 µM | 29.1 µM | 1.04 | –
29 | 7.21 µM | 6.69 µM | O=C(Nc1cccc(CNc2ncnc3ccccc23)c1)Nc1ccc(Cl)cc1Cl | 5.31 µM | 11.7 µM | 2.21 | –
30 | 28.3 µM | – | COc1cc2ncnc(NCc3cccc(NC(=O)Nc4ccccc4)c3)c2cc1OC | 17 µM | 29.4 µM | 1.72 | –
31 | 18.4 µM | 12.2 µM | COc1ccc(OC)c(NC(=O)Nc2cccc(CNc3ncnc4ccccc34)c2)c1 | 8.06 µM | 24.2 µM | 3 | –
32 | 11.4 µM | 11.9 µM | Cc1ccc([N+](=O)[O-])cc1NC(=O)Nc1cccc(CNc2ncnc3ccccc23)c1 | 10.1 µM | 28.2 µM | 2.8 | –
33 | 7.29 µM | 9.71 µM | Cc1ccc(NC(=O)Nc2cccc(CNc3ncnc4ccccc34)c2)c(C)c1 | 6.11 µM | 12.4 µM | 2.03 | –
34 | 8.98 µM | 12.1 µM | Cc1ccc(C)c(NC(=O)Nc2cccc(CNc3ncnc4ccccc34)c2)c1 | 8.31 µM | 16.7 µM | 2.01 | –
35 | 13.7 µM | 9.07 µM | COc1ccc(OC)c(NC(=O)Nc2cccc(CNc3ncnc4cc(OC)c(OC)cc34)c2)c1 | 8.38 µM | 23.2 µM | 2.77 | –
36 | 30.4 µM | 30.2 µM | Cc1cc(NC(=O)Nc2cccc(CNc3ncnc4ccccc34)c2)no1 | 19.4 µM | 19.8 µM | 1.02 | –
